Assay results: ChEMBL document CHEMBL2034874, “5-acetyl-2-arylbenzimidazoles as antiviral agents. Part 4” (Eur J Med Chem, 2012)

Experiments:
[1] = Antiviral activity against BVDV1 NADL ATCC VR-534 infected in MDBK cells assessed as inhibition of virus-induced cytopathogenicity after 3 to 4 days by MTT assay; format: functional, cell-based, Bovine viral diarrhea virus 1-NADL; settings: Bovine viral diarrhea virus isolates and strains, ATCC VR-534, MDBK
How it was run: (§1)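 BHK (5×10^4/well) or MDBK (3×10^4/well) cells grown to confluent monolayers overnight, infected at m.o.i. 0.01 in maintenance MEM-Earl with 0.5% inactivated FBS. Serially diluted compounds added after 1 h. Viability read by MTT after 3–4 days at 37 °C. Values are expressed as % of untreated controls, and EC50 is derived by linear regression. Duplicate samples.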

[2] = Cytotoxicity against african green monkey Vero 76 cells after 48 to 96 hrs by MTT assay; format: cell-based; settings: chlorocebus sabaeus
[3] = tested on: Yellow fever virus; assay: Antiviral activity against Yellow fever virus 17D infected in BHK21 cells assessed as inhibition of virus-induced cytopathogenicity after 3 to 4 days by MTT assay; format: functional, cell-based; settings: BHK-21
[4] = tested on: Vaccinia virus; assay: Antiviral activity against Vaccinia virus Elstree-Lister ATCC VR-1549 infected in african green monkey Vero-76 cells assessed as reduction in viral plaque after 3 days by crystal violet staining; format: functional, organism-based; settings: Orthopoxvirus vaccinia, Elstree-Lister ATCC VR-1549, Vero 76, 72 h
[5] = tested on: Poliovirus 1; assay: Antiviral activity against Polio virus type 1 strain sabin ATCC VR-1562 infected in african green monkey Vero-76 cells assessed as reduction in viral plaque after 2 days by crystal violet staining; format: functional, cell-based, Human poliovirus 1 strain Sabin; settings: Enterovirus C, ATCC VR-1562, Vero 76, 48 h
[6] = tested on: Coxsackievirus B5; assay: Antiviral activity against Coxsackie virus type B5 Ohio-1 ATCC VR-29 infected in african green monkey Vero-76 cells assessed as reduction in viral plaque after 3 days by crystal violet staining; format: functional, organism-based; settings: Enterovirus B, Ohio-1 ATCC VR-29, Vero 76, 72 h
How it was run: (§2)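 Vero-76 monolayers (2×10^5 cells/well) infected for 2 h at 50–100 PFU/well. Unadsorbed virus removed. D-MEM with 1% inactivated FBS, 0.75% methylcellulose and serial compound dilutions added. Incubation at 37 °C for 3 days (CVB-5, HSV-1) or 5 days (RSV). Fixed and stained with 50% ethanol/0.8% crystal violet, then plaques counted. EC50 by linear regression versus untreated controls.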

[7] = tested on: Human alphaherpesvirus 1; assay: Antiviral activity against Herpes simplex virus type 1 KOS ATCC VR-1493 infected in african green monkey Vero-76 cells assessed as reduction in viral plaque after 3 days by crystal violet staining; format: functional, organism-based; settings: Human alphaherpesvirus 1, KOS ATCC VR1493, Vero 76, 72 h; how it was run: as §2
[8] = tested on: Mammalian orthoreovirus 1; assay: Antiviral activity against Reovirus 1 3651 ATCC VR-214 infected in BHK21 cells assessed as inhibition of virus-induced cytopathogenicity after 3 to 4 days by MTT assay; format: functional, organism-based; settings: Mammalian orthoreovirus 1, 3651 ATCC VR-214, BHK-21; how it was run: as §1
[9] = tested on: Vesicular stomatitis Indiana virus; assay: Antiviral activity against Vesicular stomatitis virus indiana ATCC VR-1540 infected in african green monkey Vero-76 cells assessed as reduction in viral plaque after 2 days by crystal violet staining; format: functional, organism-based; settings: ATCC VR-1540, Vero 76, 48 h
[10] = Antiviral activity against Human respiratory syncytial virus A2 ATCC VR-1540 infected in african green monkey Vero-76 cells assessed as reduction in viral plaque after 5 days by crystal violet staining; format: functional, cell-based; settings: ATCC VR-1540, Vero 76, 120 h; how it was run: as §2
[11] = Cytotoxicity against MDBK cells after 48 to 96 hrs by MTT assay; format: cell-based, Bos taurus; settings: cattle
How it was run: (§3)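 Mock-infected MDBK (6×10^5 cells/mL, MEM-E with 10% horse serum) or BHK (1×10^6 cells/mL, MEM-E with 10% FBS) cells incubated with serial compound dilutions at 37 °C and 5% CO2. Viability measured by MTT after 48–96 h. CC50 by linear regression against untreated controls.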

[12] = Cytotoxicity against BHK21 cells by MTT assay; format: cell-based, Mesocricetus auratus; settings: hamster, BHK-21 cells; how it was run: as §3

## O=[N+]([O-])c1ccc2[nH]c(-c3ccccc3)nc2c1
[1]
  EC50: 1.5 µM

## Nc1nc2c(ncn2COCCO)c(=O)[nH]1 [ACYCLOVIR]
[2]
  CC50: > 100 µM

## Nc1ccc(-c2nc3cc(Cl)ccc3[nH]2)c2ccccc12
[3]
  EC50: 27 µM

## O=[N+]([O-])c1ccc(-c2nc3cc(Cl)c(Cl)cc3[nH]2)cc1
[4]
  EC50: 0.1 µM

## C/C(=N\O)c1ccc2[nH]c(-c3ccccc3)nc2c1
[3]
  EC50: > 100 µM
[5]
  EC50: > 100 µM
[6]
  EC50: > 100 µM
[7]
  EC50: > 100 µM
[8]
  EC50: > 100 µM
[4]
  EC50: > 100 µM
[9]
  EC50: > 100 µM
[2]
  CC50: > 100 µM
[1]
  EC50: > 100 µM
[10]
  EC50: > 100 µM
[11]
  CC50: > 100 µM
[12]
  CC50: > 100 µM

## CC(=O)c1ccc2[nH]c(-c3ccc(Cl)cc3)nc2c1
[3]
  EC50: > 100 µM
[5]
  EC50: > 100 µM
[6]
  EC50: > 100 µM
[7]
  EC50: > 100 µM
[8]
  EC50: > 100 µM
[4]
  EC50: > 100 µM
[9]
  EC50: > 100 µM
[2]
  CC50: > 100 µM
[1]
  EC50: > 100 µM
[10]
  EC50: > 100 µM
[11]
  CC50: > 100 µM
[12]
  CC50: > 100 µM

## C/C(=N\O)c1ccc2[nH]c(-c3ccc(C(F)(F)F)cc3)nc2c1
[1]
  EC50: > 55 µM
[11]
  CC50: 55 µM

## C/C(=N\NC(N)=O)c1ccc2[nH]c(C3CCCCC3)nc2c1
[3]
  EC50: > 100 µM
[5]
  EC50: > 100 µM
[6]
  EC50: > 100 µM
[7]
  EC50: > 100 µM
[8]
  EC50: > 100 µM
[4]
  EC50: > 100 µM
[9]
  EC50: > 100 µM
[2]
  CC50: > 100 µM
[1]
  EC50: 44 µM
[10]
  EC50: > 100 µM
[11]
  CC50: > 100 µM
[12]
  CC50: > 100 µM

## Cc1cc2nc(-c3cccc4ccccc34)[nH]c2cc1C
[3]
  EC50: 6 µM

## C/C(=N\NC(N)=O)c1ccc2c(c1)nc(-c1ccccn1)n2C1CCCCC1
[3]
  EC50: > 100 µM
[5]
  EC50: > 100 µM
[6]
  EC50: > 100 µM
[7]
  EC50: > 100 µM
[8]
  EC50: > 100 µM
[4]
  EC50: > 100 µM
[9]
  EC50: > 100 µM
[2]
  CC50: > 100 µM
[1]
  EC50: > 100 µM
[10]
  EC50: > 100 µM
[11]
  CC50: > 100 µM
[12]
  CC50: > 100 µM

## C/C(=N\NC(N)=O)c1ccc2c(c1)nc(-c1ccc(C(F)(F)F)cc1)n2C1CCCCC1
[3]
  EC50: > 100 µM
[5]
  EC50: > 100 µM
[6]
  EC50: > 100 µM
[8]
  EC50: > 100 µM
[4]
  EC50: > 100 µM
[9]
  EC50: > 100 µM
[2]
  CC50: > 100 µM
[1]
  EC50: > 100 µM
[10]
  EC50: > 100 µM
[11]
  CC50: > 100 µM
[12]
  CC50: > 100 µM

## Nc1ccc(-c2nc3cc(Cl)c(Cl)cc3[nH]2)c2ccccc12
[3]
  EC50: 16 µM

## COc1ccc(-c2nc3cc(/C(C)=N/O)ccc3[nH]2)cc1
[3]
  EC50: > 44 µM
[5]
  EC50: > 100 µM
[6]
  EC50: > 100 µM
[8]
  EC50: > 100 µM
[4]
  EC50: > 100 µM
[2]
  CC50: > 100 µM
[1]
  EC50: > 44 µM
[11]
  CC50: 44 µM
[12]
  CC50: 44 µM

## COc1c(C)c2c(c(O)c1C/C=C(\C)CCC(=O)O)C(=O)OC2 [MYCOPHENOLIC ACID]
[4]
  EC50: 1.5 µM
[2]
  CC50: ≥ 12.5 µM

## C[C@@]1(O)[C@H](O)[C@@H](CO)O[C@H]1n1ccc(N)nc1=O
[8]
  EC50: 16 µM
[12]
  CC50: > 100 µM

## CC(=O)Nc1ccc(/C=C/c2nc3cc(C(F)(F)F)ccc3[nH]2)cc1
[10]
  EC50: 1 µM

## C/C(=N\NC(N)=O)c1ccc2[nH]c(-c3ccc(C(F)(F)F)cc3)nc2c1
[3]
  EC50: > 100 µM
[5]
  EC50: > 100 µM
[6]
  EC50: > 100 µM
[7]
  EC50: > 100 µM
[8]
  EC50: > 100 µM
[4]
  EC50: > 100 µM
[9]
  EC50: > 100 µM
[2]
  CC50: > 100 µM
[1]
  EC50: 45 µM
[10]
  EC50: > 100 µM
[11]
  CC50: > 100 µM
[12]
  CC50: > 100 µM

## C/C(=N\NC(N)=O)c1ccc2c(c1)nc(-c1ccccc1)n2C1CCCCC1
[3]
  EC50: > 100 µM
[5]
  EC50: > 100 µM
[6]
  EC50: > 100 µM
[7]
  EC50: > 100 µM
[8]
  EC50: > 100 µM
[4]
  EC50: > 100 µM
[9]
  EC50: > 100 µM
[2]
  CC50: > 100 µM
[1]
  EC50: > 100 µM
[10]
  EC50: > 100 µM
[11]
  CC50: > 100 µM
[12]
  CC50: > 100 µM

## O=c1cnn([C@@H]2O[C@H](CO)[C@@H](O)[C@H]2O)c(=O)[nH]1 [6-AZAURIDINE]
[2]
  CC50: ≥ 12.5 µM
[10]
  EC50: 1.2 µM

## C/C(=N\NC(N)=O)c1ccc2[nH]c(-c3ccoc3)nc2c1
[3]
  EC50: > 100 µM
[5]
  EC50: > 100 µM
[6]
  EC50: > 100 µM
[7]
  EC50: > 100 µM
[8]
  EC50: > 100 µM
[4]
  EC50: > 100 µM
[9]
  EC50: > 100 µM
[2]
  CC50: > 100 µM
[1]
  EC50: 60 µM
[10]
  EC50: > 100 µM
[11]
  CC50: > 100 µM
[12]
  CC50: > 100 µM

## CC(=O)c1ccc2[nH]c(-c3ccccc3)nc2c1
[3]
  EC50: > 100 µM
[5]
  EC50: > 100 µM
[6]
  EC50: > 100 µM
[7]
  EC50: > 100 µM
[8]
  EC50: > 100 µM
[4]
  EC50: > 100 µM
[9]
  EC50: > 100 µM
[2]
  CC50: > 100 µM
[1]
  EC50: 100 µM
[10]
  EC50: > 100 µM
[11]
  CC50: > 100 µM
[12]
  CC50: > 100 µM

## CC(=O)c1ccc2[nH]c(/C=C/c3ccc([N+](=O)[O-])cc3)nc2c1
[1]
  EC50: 1.7 µM

## COc1ccc(-c2nc3cc(/C(C)=N/NC(N)=O)ccc3n2C2CCCCC2)cc1
[1]
  EC50: > 54 µM
[11]
  CC50: 54 µM

## C/C(=N\NC(N)=O)c1ccc2c(c1)nc(-c1ccoc1)n2C1CCCCC1
[1]
  EC50: 100 µM
[11]
  CC50: > 100 µM

## C#C[C@@]1(O)[C@H](O)[C@@H](CO)O[C@H]1n1ccc(N)nc1=O [2'-ETHYNYL-D-CYTIDINE]
[5]
  EC50: 23 µM
[6]
  EC50: 27 µM
[2]
  CC50: > 100 µM

## C[C@@]1(O)[C@H](O)[C@@H](CO)O[C@H]1n1cnc2c(=O)[nH]c(N)nc21 [2'-B-METHYL-GUANOSINE]
[1]
  EC50: 1.1 µM
[11]
  CC50: > 10 µM
[12]
  CC50: > 10 µM

## COc1ccc(-c2nc3cc(/C(C)=N/NC(N)=O)ccc3[nH]2)cc1
[1]
  EC50: 11 µM
[11]
  CC50: 25 µM

## Clc1ccc2c(c1)nc(Cn1nc3ccccc3n1)n2C[C@H]1CCCN2CCCCC12 (stereo not given in full)
[10]
  EC50: 0.03 µM
